Data taken from ChEMBL document CHEMBL1123566, “Synthesis and cardiac electrophysiological activity of 2- and 3-[(substituted phenyl)alkyl]quinuclidines. Structure-activity relationships” (1987).
“And” between values parts separate entries of the source, which are not always exact repeats. Equal entries are not always repeated.

Tests used:
Canis familiaris [1] = organism: Canis familiaris; assay: In vitro electrophysiological evaluation in canine cardiac ventricular muscle reported as % change for conduction time(CT) at 10 uM at 0.1-100 uM concentration range; Minimal (<10% decrease or increase in CT).; format: functional, Canis lupus familiaris, Muscle tissue
Canis familiaris [2] = assay: Mean arterial blood pressure was determined by intraduodenal administration of two dosages of 24 mg/kg of compound in anesthetized dogs. Value was reported for experiment 2; format: functional, Canis lupus familiaris
Canis familiaris [3] = organism: Canis familiaris; assay: In vitro electrophysiological evaluation in canine cardiac ventricular muscle reported as maximum % change for functional refractory period (FRP) at 0.1-100 uM concentration range; concentration at which it occurred is 100 uM.; parameters: species or system Canis lupus familiaris, Muscle tissue
Procedure, shortened: (§1)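 Canine right ventricle and papillary muscle strips in oxygenated Tyrode's solution, fitted with stimulating and recording electrodes. The extra-stimulus conduction-interval method was adapted for in vitro use. FRP and CT were read from a conduction-interval curve before and after various compound concentrations, and expressed as percent change from control. Compounds were taken from 10 mM deionized-water stock into Tyrode's. Each strip was used once as its own control.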

Canis familiaris [4] = assay: Heart rate was determined by intraduodenal administration of two dosages of 30 mg/kg of compound in anesthetized dogs. Value was reported for experiment 1; format: functional, Canis lupus familiaris
Procedure, shortened: (§2)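 Anesthetized dogs; compound given intraduodenally, generally as two doses, the second a cumulative (high) dose. LV functional refractory period and conduction time measured 15, 30 and 45 min after dosing; heart rate and blood pressure measured during nonpacing intervals. Values are % change from control, given per individual animal. Active if FRP or CT prolonged by ≥12%.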

Canis familiaris [5] = assay: Left ventricular refractory period was determined by intraduodenal administration of two doses of 24 mg/kg (high dose) of compound in anesthetized dogs. Value was reported for experiment 2; format: functional, Canis lupus familiaris, Cardiac ventricle
Canis familiaris [6] = organism: Canis familiaris; assay: In vitro electrophysiological evaluation in canine cardiac Purkinje fibres reported as percent change Vmax at 10 uM at concentration range of 1-100 uM; Minimal (<10% decrease or increase in V max).; format: functional; settings: Canis lupus familiaris, Purkinje fiber
Procedure, shortened: (§3)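 Canine cardiac Purkinje fibres, intracellular microelectrode recording, paced at a basic cycle length of 1 s. APD95 and Vmax read simultaneously. Compound: 10 mM stock in deionized water, diluted into Tyrode's solution, tested over the stated concentration range. Each fibre used once as its own control. Result is % change from control, given at 10 µM or as the maximum with its concentration. M = <10% decrease or an increase in Vmax.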

Canis familiaris [7] = organism: Canis familiaris; assay: In vitro electrophysiological evaluation in canine cardiac Purkinje fibres reported as maximum percent change Vmax concentration range of 1-100 uM; Minimal (<10% decrease or increase in V max).; format: functional; settings: Canis lupus familiaris; Purkinje fiber; procedure, shortened: as §3
Canis familiaris [8] = assay: Mean arterial blood pressure was determined by intraduodenal administration of two dosages of 30 mg/kg of compound in anesthetized dogs. Value was reported for experiment 1; format: functional, Canis lupus familiaris
Procedure, shortened: (§4)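 Anesthetized dogs received two intraduodenal doses, the second cumulative (low dose/high dose). Left ventricular FRP and CT were measured 15, 30 and 45 min after dosing. Heart rate and mean blood pressure were taken during nonpacing intervals. Values are percent change from control. The vehicle was 5% dextrose in water/tragacanth. Activity was defined as ≥12% prolongation of FRP or CT.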

Canis familiaris [9] = assay: Left ventricular refractory period was determined by intraduodenal administration of two doses of 10 mg/kg (low dose) of compound in anesthetized dogs. Value was reported for experiment 1; format: functional, Canis lupus familiaris, Cardiac ventricle
Canis familiaris [10] = assay: Heart rate was determined by intraduodenal administration of two doses of 10 mg/kg (low dose) of compound in anesthetized dogs. Value was reported for experiment 1; format: functional, Canis lupus familiaris; procedure, shortened: as §2
Canis familiaris [11] = organism: Canis familiaris; assay: In vitro electrophysiological evaluation in canine cardiac Purkinje fibres reported as percent change Vmax at 10 uM at concentration range of 1-100 uM.; format: functional; settings: Canis lupus familiaris, Purkinje fiber; procedure, shortened: as §3
Canis familiaris [12] = assay: Left ventricular refractory period was determined by intraduodenal administration two doses of 30 mg/kg (high dose) of compound in anesthetized dogs. Value was reported for experiment 1; format: functional, Canis lupus familiaris, Cardiac ventricle
Canis familiaris [13] = assay: Heart rate was determined by intraduodenal administration of two dosages of 10 mg/kg of compound in anesthetized dogs. Value was reported for experiment 2; format: functional, Canis lupus familiaris; procedure, shortened: as §2
Canis familiaris [14] = assay: Mean arterial blood pressure was determined by intraduodenal administration of two dosages of 10 mg/kg of compound in anesthetized dogs. Value was reported for experiment 2; format: functional, Canis lupus familiaris; procedure, shortened: as §4
Canis familiaris [15] = organism: Canis familiaris; assay: (§5) In vitro electrophysiological activity in canine cardiac occurred is 10 uM; format: functional, Canis lupus familiaris, Heart
Canis familiaris [16] = assay: Conduction time was determined by intraduodenal administration of two doses of 30 mg/kg (high dose) of compound in anesthetized dogs. Value was reported for experiment 1; format: functional, Canis lupus familiaris; procedure, shortened: as §2
Canis familiaris [17] = assay: Conduction time was determined by intraduodenal administration of two doses of 10 mg/kg (low dose) of compound in anesthetized dogs. Value was reported for experiment 1; format: functional, Canis lupus familiaris; procedure, shortened: as §2
Canis familiaris [18] = assay: Conduction time was determined by intraduodenal administration of two doses of 10 mg/kg (low dose) of compound in anesthetized dogs. Value was reported for experiment 2; format: functional, Canis lupus familiaris; procedure, shortened: as §2
Canis familiaris [19] = organism: Canis familiaris; assay: as §5; format: functional, Canis lupus familiaris, Heart; remark: listed apart in the source
Canis familiaris [20] = organism: Canis familiaris; assay: In vitro electrophysiological evaluation in canine cardiac ventricular muscle reported as maximum % change for conduction time(CT) at 0.1-100 uM concentration range; Minimal (<10% decrease or increase in CT).; format: functional, Canis lupus familiaris, Muscle tissue; procedure, shortened: as §1
Canis familiaris [21] = organism: Canis familiaris; assay: In vitro electrophysiological evaluation in canine cardiac ventricular muscle reported as % change for the functional refractory period (FRP) at 10 uM at concentration range of 0.1-100 uM; parameters: species or system Canis lupus familiaris, Muscle tissue; procedure, shortened: as §1
Canis familiaris [22] = assay: Mean arterial blood pressure was determined by intraduodenal administration of two dosages of 10 mg/kg of compound in anesthetized dogs. Value was reported for experiment 1; format: functional, Canis lupus familiaris; procedure, shortened: as §4
Canis familiaris [23] = organism: Canis familiaris; assay: In vitro electrophysiological activity in canine cardiac occurred is 100 uM; format: functional, Canis lupus familiaris, Heart
Canis familiaris [24] = assay: Left ventricular refractory period was determined by intraduodenal administration of two doses of 10 mg/kg (low dose) of compound in anesthetized dogs. Value was reported for experiment 2; format: functional, Canis lupus familiaris, Cardiac ventricle
Canis familiaris [25] = assay: Heart rate was determined by intraduodenal administration of two dosages of 24 mg/kg of compound in anesthetized dogs. Value was reported for experiment 2; format: functional, Canis lupus familiaris; procedure, shortened: as §2
Canis familiaris [26] = assay: Conduction time was determined by intraduodenal administration of two doses of 24 mg/kg (high dose) of compound in anesthetized dogs. Value was reported for experiment 2; format: functional, Canis lupus familiaris; procedure, shortened: as §2
Canis familiaris [27] = organism: Canis familiaris; assay: In vitro electrophysiological evaluation in canine cardiac occurred is 100 uM; format: functional; settings: Canis lupus familiaris; Heart
Canis familiaris [28] = organism: Canis familiaris; assay: In vitro electrophysiological evaluation in canine cardiac Purkinje fibres reported as % change for action potential duration at 1-100 uM concentration range; format: functional, Canis lupus familiaris, Purkinje fiber; procedure, shortened: as §3
Canis familiaris [29] = organism: Canis familiaris; assay: In vitro electrophysiological evaluation in canine cardiac Purkinje fibres reported as % change for action potential duration at a concentration of 10 uM; format: functional, Canis lupus familiaris, Purkinje fiber; procedure, shortened: as §3

Cl.O=C(CCC1C(=O)C2CCN1CC2)c1ccc([N+](=O)[O-])cc1 (centres undefined)
CT (Canis familiaris [1]): <10% | Mean blood pressure (Canis familiaris [2]): -1% | FRP (Canis familiaris [3]): 25% and 22% | HR (Canis familiaris [4]): -31% | LV FRP (Canis familiaris [5]): 19% | Vmax (Canis familiaris [6]): < 10% | Vmax (Canis familiaris [7]): < 10% | Mean blood pressure (Canis familiaris [8]): -21% | LV FRP (Canis familiaris [9]): 14% | HR (Canis familiaris [10]): -23% | Vmax (Canis familiaris [11]): -17% | LV FRP (Canis familiaris [12]): 15% | HR (Canis familiaris [13]): -35% | Mean blood pressure (Canis familiaris [14]): -10% | APD95 (Canis familiaris [15]): 53% | CT (Canis familiaris [16]): 2% | CT (Canis familiaris [17]): -1% | CT (Canis familiaris [18]): 6% | APD95 (Canis familiaris [19]): 36% and 25% | CT (Canis familiaris [20]): <10% | FRP (Canis familiaris [21]): 15% and 17% | Mean blood pressure (Canis familiaris [22]): -11% | APD95 (Canis familiaris [23]): 13% and -10% | LV FRP (Canis familiaris [24]): 16% | HR (Canis familiaris [25]): -40% | CT (Canis familiaris [26]): 11% | Vmax (Canis familiaris [27]): -23% | APD95 (Canis familiaris [28]): 53% and 25% | APD95 (Canis familiaris [29]): 36%
